# Shown is part of a subset that was picked to be rich in hits.
# CHOP inhibitor: inhibitors of CHOP induction in ER stress response | CHO-K1 CHOP-promoter luciferase, tunicamycin-induced, 15-18 h | inhibition, % at 10 µM | actives 3.8% (n = 220,000) | AID 2732;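 active = compounds that reduced the stress-induced luciferase reporter signal by more than about 70% of percent inhibition, limit read from the data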;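 note: 0% = tunicamycin plus vehicle and 100% = wells without tunicamycin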
# UCH37 DUB inh: inhibitors of human deubiquitinating enzyme UCH37. Q9Y5K5. purified proteasome/UCH37, Ub-AMC cleavage fluorescence. inhibition, % (test concentration not listed). actives 0.33% (n = 330,000). AID 588478;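 active = mean inhibition over replicate wells above about 20%, limit read from the data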;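 note: 0% = compound-free wells with enzyme and 100% = wells lacking proteasome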
# Target sequence (Q9Y5K5 whole entry, looked up): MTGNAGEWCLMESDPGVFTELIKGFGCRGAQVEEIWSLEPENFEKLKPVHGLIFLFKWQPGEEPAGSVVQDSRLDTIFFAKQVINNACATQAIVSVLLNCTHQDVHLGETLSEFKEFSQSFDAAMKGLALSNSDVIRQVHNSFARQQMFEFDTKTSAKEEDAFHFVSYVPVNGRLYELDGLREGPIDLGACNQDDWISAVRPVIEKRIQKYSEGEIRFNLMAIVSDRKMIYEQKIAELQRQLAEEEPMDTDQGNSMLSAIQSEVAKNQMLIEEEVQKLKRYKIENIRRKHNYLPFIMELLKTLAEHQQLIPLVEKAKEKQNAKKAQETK
#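 Signal – fluorescence, ex 355 nm, em 460 nm · System – Proteasome-bound UCH37 · Input – 0.15 nM proteasome as dispensed · Timing – 30 min preincubation with enzyme, 25 min cleavage at room temperature · Read-out basis – percent inhibition of cleavage signal versus uninhibited and no-proteasome wells · Medium – Tris-HCl pH 7.4 with ATP-MgCl2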
# CTSL1 counter: counter-screen for PFM18AAP inhibitors: inhibitors of F. hepatica cathepsin L1 | recombinant F. hepatica cathepsin L1, Z-Leu-Arg-MCA fluorescence | inhibition, % at 5.96 µM | actives 0.49% (n = 300,000);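 active = inhibition above the mean of all tested compounds plus 3 SD, set per screening campaign, cut at about 17% in these data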;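 note: 0% = plate median of test compound wells and 100% = 1 µM Z-Phe-Ala-diazomethylketone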
# CHOP UPR activ: activators of apoptotic arm of unfolded protein response (CHOP). CHO-CHOP luciferase reporter, UPR activation, luminescence; percent of tunicamycin response over DMSO baseline. activation, % at 10 µM. actives 0.34% (n = 330,000). AID 449763;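 active = at 10 µM dose, activation of 40% or more, normalized to positive control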;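 note: 100% = tunicamycin at 10 µg/mL and 0% = DMSO alone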
#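 Dosing – one dose, 10 µM in 0.5% DMSO · System – CHO-CHOP cells, stable luciferase reporter of PERK-eIF2a-CHOP signalling · Input – 500 cells/well · Control set – tunicamycin 10 µg/mL final as positive, DMSO-only wells as negative · Timing – 6 h compound treatment, 37 °C · Measure – % activation vs tunicamycin · Technique – luminescence read with Steady-Glo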
# UPR XBP1 act: adaptive UPR (XBP1) activation; CHO-XBP1 luciferase reporter, IRE1-XBP1 UPR activation, luminescence; percent of tunicamycin response, DMSO as zero; activation, % at 20 µM; actives 0.33% (n = 330,000);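 active = versus positive control, 20 µM dose yields 30% or more activation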;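 note: 100% = tunicamycin at 10 µg/mL and 0% = DMSO only wells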
#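 Material: CHO cell line with stable XBP1 luciferase reporter; schedule: 16-18 h cell attachment at 37 °C, then 6 h compound exposure; signal: glow luminescence from Steady-Glo reagent; medium: serum-containing F12 medium, 10% FBS; benchmarks: tunicamycin 10 µg/mL and vehicle-only wells; read-out: percent activation relative to tunicamycin reference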
# CHOP confirm: confirmation of CHOP induction inhibitors; inhibition, % at 10 µM; AID 504437; shares compounds with CHOP inhibitor; CHO-CHOP promoter luciferase reporter, tunicamycin-induced, luminescence; actives 45% (n = 2,100);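 active = mean of three repeat readings of reporter signal inhibition above a set limit, cut at about 70% in these data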;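 note: 0% = tunicamycin plus vehicle and 100% = wells lacking tunicamycin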
# * = called active by the depositor; nt = no result shown.
SMILES,CHOP inhibitor,UCH37 DUB inh,CTSL1 counter,CHOP UPR activ,UPR XBP1 act,CHOP confirm
O=C(N/N=C/c1ccccn1)c1cc(-c2ccc3ccccc3c2)n[nH]1,103*,nt,0,2,3,114*
CCOc1ccc(-c2c(C(=O)NN=Cc3ccc(O)cc3)nnn2-c2nonc2N)cc1,nt,1,nt,nt,nt,nt
Nc1ccc(N2CCCCCC2)cc1,nt,nt,2,38,3,128*
Cc1ccc(Nc2nc(N)c([N+](=O)[O-])c(NCc3ccccc3)n2)cc1,104*,3,1,2,17,35
O=C(O)c1ccc(N/N=C/c2ccc3nccnc3c2)cc1,101*,nt,5,-10,-6,116*
Cc1c(C(=O)O)cccc1-n1c(C)cc(C=NNC(=O)c2cc3ccccc3o2)c1C,nt,3,nt,nt,nt,nt
CCOC(=O)c1c(NC(N)=O)sc(C)c1C,55,5,-1,0,2,nt
CCOC(=O)CS(=O)(=O)c1nc(-c2ccccc2)cc(C(F)(F)F)n1,nt,3,1,-11,-9,nt
COc1ccc2nc(N=C(N)NC(=O)C(C)(C)C)nc(C)c2c1,nt,-82,nt,nt,nt,nt
CC(C)OCCCNC(=O)c1c(N)n(N=Cc2cccs2)c2nc3ccccc3nc12,nt,-286,nt,nt,nt,nt
CCN(CC)C(=NS(=O)(=O)c1ccc(F)cc1)c1ccccc1,nt,0,nt,nt,nt,nt
COc1cc(/C=C/c2nc(N)nc(-c3ccccc3O)n2)cc(OC)c1OC,96*,2,1,9,4,76*
CC(C)=NOc1cc(NC(=O)CCl)cc([N+](=O)[O-])c1,111*,4,79*,-7,-5,110*
O=C(COC(=O)C1CCC1)Nc1ccc(Cl)cn1,nt,-1,nt,0,-2,nt
CC(CC(=O)Nc1ccc(C)c(Cl)c1)=NNC(=O)c1ccncc1,nt,-3,nt,nt,nt,nt
CN(CCCC[C@H](CNCc1ccc(-c2ccccc2)cc1)N1C[C@H](c2ccccc2)N(CCc2ccc(Cl)c(Cl)c2)C(=O)C1=O)Cc1ccc(-c2ccccc2)cc1,107*,nt,nt,nt,nt,112*
Cc1cc(/C=C2\SC(=S)NC2=O)c(C)n1-c1ccc(O)cc1,-38,4,3,6,-1,nt
CCN(CC)c1ccc(C(=O)NN=C(C)c2cccc(OC)c2)cc1,nt,6,nt,nt,nt,nt
C=CCOc1ccc(/C=C2\SC(=Nc3cccnc3)NC2=O)cc1,101*,5,5,0,2,-3
C(=NNc1nc2ccccc2[nH]1)c1cccc2cccnc12,nt,1,nt,nt,nt,nt
CC1=C(C=NNc2ccc([N+](=O)[O-])cc2[N+](=O)[O-])C(C)(C)CCC1,nt,12,nt,nt,nt,nt
S=C(Nc1ccc(Cl)c(Cl)c1)NC1CCCCC1,103*,4,-3,3,3,24
Cc1ccc(NC(=O)c2nc[nH]c2C(=O)N[C@@H](C)C(=O)OC(C)(C)C)cc1,97*,3,1,-1,-2,78*
O=[N+]([O-])c1ccc(-c2nn(-c3ccccc3)cc2C=Nn2c(-c3ccncc3)n[nH]c2=S)cc1,nt,8,nt,nt,nt,nt
O=c1c2ccccc2[nH]c(=S)n1Cc1ccccc1,nt,7,5,1,-3,nt
SMILES,CHOP inhibitor,UCH37 DUB inh,CTSL1 counter,CHOP UPR activ,UPR XBP1 act,CHOP confirm
OC1(c2ccc(Br)cc2)CCNCC1,101*,0,1,0,1,25
CCOC(=O)NN=C1CCc2ccccc21,nt,1,nt,nt,nt,nt
COCCn1c(=NC(=O)/C=C/c2cccs2)sc2cc(NC(C)=O)ccc21,105*,-100,1,2,-2,79*
CC1=NOC(=O)/C1=C\c1ccc2c(c1)OCO2,101*,3,-2,0,1,-31
CCC(=NNC(=O)Nc1ccccc1)c1ccccc1,nt,1,nt,nt,nt,nt
CC(=NNC(=O)COc1ccccc1F)c1cc2ccccc2o1,nt,-1,nt,nt,nt,nt
O=C1C=CC(=O)N1c1ccc(OC(F)F)cc1,107*,-1,1,nt,nt,-8
CCOC(=O)c1csc(NC(=O)Nc2cccc(Cl)c2)n1,98*,nt,0,3,3,38
COc1ccc(NC(C)C(=O)NN=Cc2ccccc2OCc2ccc(Br)cc2)cc1 (stereo unspecified),nt,2,nt,nt,nt,nt
Cc1cc(C)nc(N=C(NC(=O)C(C)(C)C)Nc2ccccc2)n1,nt,5,nt,nt,nt,nt
O=c1oc(Nc2cccc(F)c2)nc2ccccc12,48,0,-1,1,0,nt
COc1cccc(-n2nc(C#N)c(Cl)cc2=O)c1,107*,7,nt,3,-8,-77
COc1ccccc1C=Nn1nnnc1N,nt,-4,nt,nt,nt,nt
O=C1C(=O)c2ccc(-c3ccccc3)cc2-c2ccccc21,109*,-88,109*,-9,-7,140*
CCOC(=O)N1CCC(Nc2c(NCCCOC)c(=O)c2=O)CC1,17,5,0,1,1,nt
O=C(N=Nc1c(O)[nH]c2ccccc12)c1cccc(S(=O)(=O)N2CCCCC2)c1,97*,3,-3,3,14,-27
COc1cc(C=NNC(=O)C(NC(=O)c2ccccc2)c2n[nH]c(=O)c3ccccc23)ccc1OCC(N)=O (stereo unspecified),nt,1,nt,nt,nt,nt
COc1cccc(NC(=O)CSc2nc3n[nH]c(C)c3c(=N)n2-c2cccc(OC)c2)c1,67,5,0,-1,7,nt
CCCCCc1c(C)nc(Nc2ccccc2)[nH]c1=O,104*,3,-1,-1,-4,86*
O=C(CSc1ccc(Cl)cc1)c1ccco1,20,5,6,1,6,nt
CCC(CC)c1nnc(NC(=O)c2c(C)nn(Cc3ccccc3Cl)c2C)s1,105*,-1,0,1,-5,90*
O=C(CN1CCN(Cc2ccc(Cl)cc2)CC1)NN=Cc1ccccc1F,nt,3,nt,nt,nt,nt
CCc1cccc(C)c1NC(=O)CSc1nc(-c2ccccc2F)nc2nc[nH]c12,108*,-5,6,-2,0,56
CCCCn1c(=O)[nH]c(=O)c2c1nc(-c1ccc(OCCC)c(OCC)c1)n2C,101*,-4,1,3,8,91*
O=[N+]([O-])c1c(NCCCO)cc(Sc2ccc(Cl)cc2)c2nonc12,111*,13,2,nt,nt,141*
O=C(NN=C/C=C\c1ccc([N+](=O)[O-])cc1)c1cccnc1,nt,6,nt,nt,nt,nt
